Measurements reported in the EternaBench riboswitch data.

System: MS2 coat protein
Assay: apparent Kd, MS2 coat protein; higher = weaker binding; RNA-MaP array; FMN 200 µM where present
Method in brief: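 SNAP-549-labelled MS2 coat protein, doubled from 0.7 or 1.5 nM to 3 µM, was titrated over designs transcribed by stalled E. coli RNA polymerase on Illumina sequencing-chip clusters. Titrations were run without and then with constant ligand in 100 mM Tris-HCl pH 7.5, 80 mM KCl, 4 mM MgCl2, BSA, DTT, yeast tRNA and Tween-20. The apparent Kd is the median of filtered per-cluster fits to green signal normalised to red-channel RNA signal and control-cluster median Fmax.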

[1] = designed as: OFF switch for flavin mononucleotide, no ligand
[2] = ligand present: flavin mononucleotide, designed as: OFF switch for flavin mononucleotide
[3] = designed as: ON switch for flavin mononucleotide, no ligand
[4] = ligand present: flavin mononucleotide, designed as: ON switch for flavin mononucleotide

Sequence | apparent Kd [1] | apparent Kd [2] | apparent Kd [3] | apparent Kd [4]
AUAAAGUGAGGAUAUACAUGAGGAUCACCCAUGUGAAAGUCUAAAAAAAUGACAAAAAGUAGAAGGCACAAAUA | 0.0238 µM | 0.0243 µM |  | 
UCCUCGAUGUAGAAGGCCGCGUCCGGCUCACGCGGAGGAUAUACAUGAGGAUCACCCAUGUGUUUGUGGCUAAUAUGGUACGAA | 0.159 µM | 0.0182 µM |  | 
UAUUAGCUAGGAUAUACAUGAGGAUCACCCAUGUCACGGGUCAACUUGUCCUAUGCGUGUAGAAGGAGCGACCC | 0.0177 µM | 0.0217 µM |  | 
AAAUUUAACGAAGGAUAUGGAUACAUGAGGAUCACCCAUGUAUAUUUUGUGAUCUUGUAAAAGUACCAGAAGGUCGUAUACAUA | 0.0857 µM | 0.208 µM |  | 
AAGGCCUAUUCCAGGACUAUCGUACUAGAAGGGUGACUUGACAUGAGGAUCACCCAUGUACGAGCACAGGAUAUAGAUGAAAGG |  |  | 0.0427 µM | 0.0202 µM
CCAUACAUGAGGAUCACCCAUGACAUGAGGAUCACCCAUGUGCAGGAUAUACGUGAUAUAAUAUAGUAGAAGGGCAGACCAAAA | 0.0757 µM | 0.0852 µM |  | 
GCGUCAGAAUUAAUUGUGACAAGCAGAAGGCUAUAUCUUAUGUUAGACAUGAGGAUCACCCAUGUAGAGGAUAUGCAGUUACAC | 0.00787 µM | 0.0142 µM |  | 
GUCUCGAUGUAGAAGGCCGCGUCCGGCUCACGCGGAGGAUAUACAUGAGGAUCACCCAUGUGUCUGUGGCUAAUAUGGUACGGA | 0.0418 µM | 0.234 µM |  | 
UUAAUUAUACAAGGAUAUCUAAUGGACUUACGACAAACAUGAGGAUCACCCAUGUAAAUAUAUAAAGAGAAGGUGUAUUUUCAG |  |  | 0.0735 µM | 0.0415 µM
UGUCGGAGCAGAGGAUAUACAUGAGGAUCACCCAUGUAAUAAAGUGAAGCCUGGACACAGGCAAUGUAGAAGGCUGCUCCGACA | 0.0127 µM | 0.0879 µM |  | 
UUUUUGUCAGGAUAUGACUAGAUGCACGUUAGUGUGUUUACUUAGAAGGGACAUGAGGAUCACCCAUGUAUUCC | 0.0289 µM | 0.0241 µM |  | 
GCAUGCGUUCGAGGAUAUCGGUGAGCAACGGAACGAGAAGGCGAUCGAAUGUCACAUAUUAUGUACAUGAGGAUCACCCAUGUA |  |  | 0.104 µM | 0.0434 µM
UAGAAGUCAGGAUAUCCAGCUCGUCACUUGCGUGAUGAGUUGGAGAAGGGACAUGAGGAUCACCCAUGUAAAGG | 0.152 µM | 0.242 µM |  | 
CUCUUGUGAGGAUAUCAGUAGUAAAAAAAUAAAAUUACUACUGAGAAGGCACAUGAGGAUCACCCAUGUGUCUU | 0.014 µM | 0.0131 µM |  | 
ACAUGACAUGAGGAUCACCCAUGUGAGGAUAUGCGAAAAAAAAAAAAAAAAAAAAAAAGCAGAAGGCACAAAAA | 0.18 µM | 0.28 µM |  | 
GCAAUAGCAUGAGGAUAUGCUGGAGUUUAGACAGCAGAAGGCAUGUCAUAAGACAUGAGGAUCACCCAUGUAAUUACAAUAGCA |  |  | 0.0578 µM | 0.0104 µM
GAUUAACAUGAGGAUCACCCAUGUCGUUUAAUGGGAGGAUAUACGUGGACCGUAGUCCGCGUAGAAGGCCUAAUUG |  |  | 0.0908 µM | 0.0269 µM
UGGUACUAGGGAGGAUAUGGGAAGAUACAUGAGGAUCACCCAUGUUUAAGAAUGCCGAGAGGCAACUAGAAGGCCCUAAUACCU |  |  | 0.4 µM | 0.0191 µM
ACAUACUCUCGAGGAUAUCGUAUAAUUAUUAAACGAGAAGGCGAUUGUUUAUUUCUAAUACACGACAUGAGGAUCACCCAUGUA |  |  | 0.0271 µM | 0.0254 µM

Sequence | apparent Kd [1] | apparent Kd [2] | apparent Kd [3] | apparent Kd [4]
AAAAAACAUGAGGAUCACCCAUGUUAGGAUAUCGUGCAGAAAAAAAAAAAAAACUGCACGAGAAGGAACAAGGA | 0.0745 µM | 0.0988 µM |  | 
UUAGAUUAUUGAGGAUAUGGAUAUUUUUAUUAACCAGAAGGCAAACUCAACAUGAGGAUCACCCAUGUAUAAAGGGUAUUAGUU | 0.0956 µM | 0.0927 µM |  | 
CCAUCGAGUGUGAGGAUAUGCUGUUCCUUGGAGCAGCAGAAGGCACAUGAGGAUCACCCAUGUGGAUACGGUGG | 0.0343 µM | 0.251 µM |  | 
UACAUGUAAGGAUAUGUAAAAUCAAAACAAGAACGAUAAAGACAGAAGGUACAUGAGGAUCACCCAUGUGUCCC | 0.0205 µM | 0.0214 µM |  | 
AAACAGCGAAGAUAAUAAUGAAUACAUGAGGAUCACCCAUGUAAGGAUAUCGUCAGGAAUACUGACGAGAAGGUACAUACGCUG | 0.016 µM | 0.0225 µM |  | 
GAAUUAAUGAUCCAAUUUUACAACAUGAGGAUCACCCAUGUGCAGGAUAUCGUGUGUUUUAUAUUCGAGAAGGGCAAAUACAUU | 0.161 µM | 0.287 µM |  | 
GCAGGUCGAGGAUAUACAUGAGGAUCACCCAUGUGAUUAGCAGUCCUCGGACUGCAAUGUAGAAGGUGACCUGC | 0.148 µM | 0.501 µM |  | 
AAGGAGUGAGGAUAUGCGCGGGCACGCUCUAAAUAAGAAAGACAUGAGGAUCACCCAUGUAGAAGGCACAAUAA | 0.0199 µM | 0.0325 µM |  | 
AAAAAACAUGAGGAUCACCCAUGUGAGGAUAUGCUAAAAAAAUCCGCAUGAAAAAAUAGCAGAAGGCACAUAAA | 0.0329 µM | 0.106 µM |  | 
CUUUCGUUAGCAGGAUAUGGACAGGCCUGUCCGUCUUGAGUCUGUAACAUGAGGAUCACCCAUGUCCAGAAGGGCUCGAAGGGA | 0.00804 µM | 0.015 µM |  | 
GGUCCAACAUGAGGAUAUAGCACCUUAUUGGUGCUAGAAGGCGUGUCGGUAGACAUGAGGAUCACCCAUGUAAUACAUUGGACC |  |  | 0.218 µM | 0.0285 µM
UGGUAACAUGAGGAUCACCCAUGUCAGGAUAUCAGUAAGAAUAGAUUAGAGUAGAAGAUGAGAAGGGACUAUAU | 0.0319 µM | 0.0295 µM |  | 
GUAGAACAUGAGGAUCACCCAUGUGAUUACGAUGUAGGAUAUGGGCAUGAGAAGUCAUUUCUAGAAGGGCAGAUAA |  |  | 0.141 µM | 0.154 µM
UUUUGACAUGAGGAUCACCCAUGUGAGGAUAUGGAGCGCGACCGCGCGGUCGCGUACACCAGAAGGCGCAGGAA | 0.0403 µM | 0.0708 µM |  | 
GAGUGAUUAGGAUAUACAUGAGGAUCACCCAUGUGCUUCAGCUAGGAGACUAGCAUUGGUAGAAGGAAUUACUC | 0.0163 µM | 0.0571 µM |  | 
GGUGCGUAUGUGAGGAUAUGCUGGUCCUUGGAUCGGCAGAAGGCACAUGAGGAUCACCCAUGUGGUGUCGUACC | 0.339 µM | 0.0244 µM |  | 
CUAUCUUAUGAGAAGGCGAUCAUGAAACAUGAUCGAGGAUAUCAUGUAAACAUGAGGAUCACCCAUGUAUGGGUAUUAUGGUAG |  |  | 0.175 µM | 0.0571 µM
UUAUGAGAGCAGGAUAUCUUAUAUUUUUAUUAAAGAGAAGGGCUCACAUGAGGAUCACCCAUGUGGUCCUAGAU | 0.0559 µM | 0.598 µM |  | 
UUGGACGUCGUAGGAUAUGUAGGAUAUGCCUACAUGAGGAUCACCCAUGUUGACAUGGAAGAAGGACAGAAGGACGAUGUCCAU |  |  | 0.108 µM | 0.00664 µM

Sequence | apparent Kd [1] | apparent Kd [2] | apparent Kd [3] | apparent Kd [4]
GUCAGCUCGUGAGGAUAUACAACACUGCUUCGGUAGUGUAUUAAGAUCACAUGAGGAUCACCCAUGUAGAAGGCACGAGCUGAU | 0.0151 µM | 0.268 µM |  | 
AACACGCUAACAAGCGACAUGAGGAUCACCCAUGUAAGGACACAGGAUAUCCGGAGUCAUAGGCCGGAGAAGGGUGAUCCUACC |  |  | 0.0334 µM | 0.0197 µM
UUUUAACAUGAGGAUCACCCAUGUGAGGAUAUCGAAAUUUAUAUUAAUAUUAAUAUAUCGAGAAGGCACAUUUU | 0.0798 µM | 0.104 µM |  | 
UUGAGGUGCAAGAAGGAUCACAUGAGGAUCACCCAUGUAAUAUAAAGUCUCGAGAUUUUAUAUUGAUAGGAUAUUGCACCGAAC |  |  | 0.0422 µM | 0.00626 µM
UGAUAGGACAGAGGAUAUACGUAUAAUUACCUCUACAUGAGGAUCACCCAUGUAGAAGGCUGUCCUAUCUAAGUCGGAAACGAC | 0.00599 µM | 0.00688 µM |  | 
GGGUACAUCGGAGGAUAUCAUGUAAAUACAUGAGGAUCACCCAUGUCGAUGGAGACAUCGGAAAUUGAGAAGGCCGAUGUACCG |  |  | 0.0169 µM | 0.00487 µM
GAUUGAGAGCAGGAUAUCUUAGAAAUGUAUUAAAGAGAAGGGCUCACAUGAGGAUCACCCAUGUGGUCCUAGAU | 0.0202 µM | 0.175 µM |  | 
GACCUCCCUGUAAGGAUAUCCGUGCAUCAAAGCAAGGAGAAGGUACAUGAGGAUCACCCAUGUCACCCGCGUUA | 0.0146 µM | 0.021 µM |  | 
AAUAACAGAGGAUAUACUAUUUUAUGUGUUUAUUGUUUUAAACAUGAGGAUCACCCAUGUAGAAGGCUGAAUGA | 0.0376 µM | 0.0544 µM |  | 
AUUAUGACCGAGUUAUACUUCUAAACAUGAGGAUCACCCAUGUAGGAUAUCAGCACGAUAAGUGCUGAGAAGGACAUCUCGGUC | 0.0137 µM | 0.0146 µM |  | 
AACGAUCUAGGAUAUACAUGAGGAUCACCCAUGUAAGAGCCCGAACCGGGCUCCCUCUGUAGAAGGAGGUCAAA | 0.0327 µM | 0.0403 µM |  | 
CCCGCUGCUGUGAGGAUAUGCCUGUGGGUGCGUGGGUAGAAGGCACAUGAGGAUCACCCAUGUCCUGCGGCUCC | 0.366 µM | 0.244 µM |  | 
GGGUACAUCGGAGGAUAUCAUGUAAAUACAUGAGGAUCACCCAUGUCGAUGGAGACAUCGGAGAUAGAGAAGGCCGAUGUACCG |  |  | 0.476 µM | 0.011 µM
GUUAAUUAGUGAGGAUAUACAGAGAGUGAAGCUGUAGAAGGCACAUUCCUCAAGACAUGAGGAUCACCCAUGUGAUAAUAAGAU | 0.0374 µM | 0.105 µM |  | 
GGAUCGUAUGUCAGGAUAUACCACUGGAUACAGUGGUAGAAGGGACAUGAGGAUCACCCAUGUGUUAUCGAUCC | 0.0589 µM | 0.124 µM |  | 
CUAGUACAUGAGGAUCACCCAUGUCAGGAUAUUGGAUAUGACAUGGAAAACAUGUUAACAAGAAGGGACUAUAG | 0.245 µM | 0.209 µM |  | 
ACUUCACAUGAGGAUCACCCAUGUGAGGAUAUCGUCGAGGAUGUAAUGCCAUCCGUGGCGAGAAGGCGCAUGGU | 0.0299 µM | 0.0777 µM |  | 
AGCAUGUUUACAUGAGGAUCACCCAUGUUUUUUAAGGAUAUCAGAAGGUACAUUUUGAGUUAGAGUAAGGAUAUGAUAUAUGCG |  |  | 0.0119 µM | 0.00882 µM
